Results taken from BindingDB's records for doi:10.1021/jm970020k (Eli Lilly, 1997).
pIC50: −log10 of the molar value.

Target: Integrin alpha-IIb/beta-3 (Homo sapiens, UniProt P08514+P05106)
Test: Inhibition of the platelet GPIIb-IIIa receptor measured as ability to attenuate ADP-induced (fibrinogen-mediated) platelet aggregation in human platelet-rich plasma (PRP)
Method in brief: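 Functional GPIIb-IIIa assay in human platelet-rich plasma. Aggregation was induced with ADP and depends on fibrinogen.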

Sequence of Integrin alpha-IIb/beta-3 (P05106 27-788 limits assumed): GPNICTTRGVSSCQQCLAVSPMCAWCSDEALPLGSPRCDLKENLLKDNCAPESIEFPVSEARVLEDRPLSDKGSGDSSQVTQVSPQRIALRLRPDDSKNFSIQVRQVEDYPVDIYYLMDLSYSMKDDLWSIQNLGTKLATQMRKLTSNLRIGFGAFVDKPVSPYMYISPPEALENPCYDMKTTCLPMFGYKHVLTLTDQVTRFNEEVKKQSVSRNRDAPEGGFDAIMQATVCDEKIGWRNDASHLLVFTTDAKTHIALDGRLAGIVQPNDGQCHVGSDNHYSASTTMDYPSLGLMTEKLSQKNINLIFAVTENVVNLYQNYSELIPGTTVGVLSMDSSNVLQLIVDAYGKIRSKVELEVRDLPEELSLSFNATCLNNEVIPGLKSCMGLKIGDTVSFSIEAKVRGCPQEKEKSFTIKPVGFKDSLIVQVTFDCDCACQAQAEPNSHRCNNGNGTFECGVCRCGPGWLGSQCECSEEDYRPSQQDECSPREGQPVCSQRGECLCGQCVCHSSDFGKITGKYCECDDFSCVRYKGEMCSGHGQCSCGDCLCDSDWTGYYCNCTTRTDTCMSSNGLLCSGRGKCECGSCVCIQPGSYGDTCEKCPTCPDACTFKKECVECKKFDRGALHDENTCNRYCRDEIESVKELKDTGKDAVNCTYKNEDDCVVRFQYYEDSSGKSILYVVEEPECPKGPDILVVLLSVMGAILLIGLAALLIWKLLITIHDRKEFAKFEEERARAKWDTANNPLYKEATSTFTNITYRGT
Sequence of Integrin alpha-IIb/beta-3 (P08514 32-887 limits assumed): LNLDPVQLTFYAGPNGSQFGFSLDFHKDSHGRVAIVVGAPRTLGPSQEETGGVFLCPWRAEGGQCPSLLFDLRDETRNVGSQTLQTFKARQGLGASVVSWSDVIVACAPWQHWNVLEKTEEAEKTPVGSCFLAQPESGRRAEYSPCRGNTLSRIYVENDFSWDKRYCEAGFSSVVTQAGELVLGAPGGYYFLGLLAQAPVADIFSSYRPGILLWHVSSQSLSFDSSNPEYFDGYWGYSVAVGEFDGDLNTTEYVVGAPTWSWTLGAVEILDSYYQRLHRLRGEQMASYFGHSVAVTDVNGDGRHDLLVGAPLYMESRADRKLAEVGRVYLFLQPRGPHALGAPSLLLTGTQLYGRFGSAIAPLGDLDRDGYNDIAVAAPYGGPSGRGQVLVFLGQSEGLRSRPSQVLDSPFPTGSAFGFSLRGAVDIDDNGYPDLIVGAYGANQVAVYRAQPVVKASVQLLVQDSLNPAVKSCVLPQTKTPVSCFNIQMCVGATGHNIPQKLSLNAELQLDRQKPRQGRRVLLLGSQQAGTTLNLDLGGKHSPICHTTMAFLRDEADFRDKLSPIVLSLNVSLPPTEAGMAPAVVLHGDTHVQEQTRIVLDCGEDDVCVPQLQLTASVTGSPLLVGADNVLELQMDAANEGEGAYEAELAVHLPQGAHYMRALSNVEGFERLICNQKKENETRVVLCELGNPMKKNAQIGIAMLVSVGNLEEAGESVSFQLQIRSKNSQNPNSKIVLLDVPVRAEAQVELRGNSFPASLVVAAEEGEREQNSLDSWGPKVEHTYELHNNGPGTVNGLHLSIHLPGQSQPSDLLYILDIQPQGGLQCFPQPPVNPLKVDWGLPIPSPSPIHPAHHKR
Sequence of Integrin alpha-IIb/beta-3 (P08514 891-1039 limits assumed): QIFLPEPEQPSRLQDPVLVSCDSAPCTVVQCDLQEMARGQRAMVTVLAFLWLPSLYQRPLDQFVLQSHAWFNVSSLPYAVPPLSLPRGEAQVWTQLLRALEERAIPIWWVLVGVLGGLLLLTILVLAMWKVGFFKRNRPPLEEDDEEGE

Row | pIC50 | SMILES
1 | 4.41 | N=C(N)c1ccc2[nH]c(C(=O)NCc3ccc(CCC(=O)O)cc3)cc2c1 [3-(4-{[(5-Carbamimidoyl-1H-indole-2-carbonyl)-amino]-methyl}-phenyl)-propionic acid]
2 | 4.60 | CCCCC(CCCCNC(=O)c1cc2cc(C(=N)N)ccc2[nH]1)CC(=O)O (stereo unspecified) [3-Butyl-7-[(5-carbamimidoyl-1H-indole-2-carbonyl)-amino]-heptanoic acid]
3 | 5.44 | N=C(N)c1ccc2[nH]c(C(=O)NCCC(=O)NCCC(=O)O)cc2c1 [3-{3-[(5-Carbamimidoyl-1H-indole-2-carbonyl)-amino]-propionylamino}-propionic acid]
4 | 4.23 | CCCCCCC(CCCCNC(=O)c1cc2cc(C(=N)N)ccc2[nH]1)CC(=O)O (stereo unspecified) [3-{4-[(5-Carbamimidoyl-1H-indole-2-carbonyl)-amino]-butyl}-nonanoic acid]
5 | 4.30 | N=C(N)c1ccc2[nH]c(C(=O)NCC(=O)NCCCC(=O)O)cc2c1 [4-{2-[(5-Carbamimidoyl-1H-indole-2-carbonyl)-amino]-acetylamino}-butyric acid]
6 | < 4.00 | N=C(N)c1ccc2[nH]c(C(=O)NCCCCCC(=O)O)cc2c1 [6-[(5-Carbamimidoyl-1H-indole-2-carbonyl)-amino]-hexanoic acid]
7 | 4.80 | N=C(N)c1ccc2oc(C(=O)NCCCCCC(=O)O)cc2c1 [6-[(5-Carbamimidoyl-benzofuran-2-carbonyl)-amino]-hexanoic acid]
8 | < 4.00 | N=C(N)c1cccc(NCC(=O)NCCCCCCC(=O)O)c1 [7-[2-(3-Carbamimidoyl-phenylamino)-acetylamino]-heptanoic acid]
9 | 5.59 | N=C(N)c1ccc(OCC(=O)NCCCCCCC(=O)O)cc1 [7-[2-(4-Carbamimidoyl-phenoxy)-acetylamino]-heptanoic acid]
10 | 4.17 | N=C(N)c1ccc(NCC(=O)NCCCCCCC(=O)O)cc1 [7-[2-(4-Carbamimidoyl-phenylamino)-acetylamino]-heptanoic acid]
11 | 5.12 | Cn1c(C(=O)NCCCCCCC(=O)O)cc2cc(C(=N)N)ccc21 [7-[(5-Carbamimidoyl-1-methyl-1H-indole-2-carbonyl)-amino]-heptanoic acid]
12 | < 4.00 | CCC(CCCCCNC(=O)c1cc2cc(C(=N)N)ccc2[nH]1)C(=O)O (stereo unspecified) [7-[(5-Carbamimidoyl-1H-indole-2-carbonyl)-amino]-2-ethyl-heptanoic acid]
13 | 4.36 | CC(CCCCCNC(=O)c1cc2cc(C(=N)N)ccc2[nH]1)C(=O)O (stereo unspecified) [7-[(5-Carbamimidoyl-1H-indole-2-carbonyl)-amino]-2-methyl-heptanoic acid]
14 | 5.28 | CCC(CCCCNC(=O)c1cc2cc(C(=N)N)ccc2[nH]1)CC(=O)O (stereo unspecified) [7-[(5-Carbamimidoyl-1H-indole-2-carbonyl)-amino]-3-ethyl-heptanoic acid]
15 | 5.55 | CC(CCCCNC(=O)c1cc2cc(C(=N)N)ccc2[nH]1)CC(=O)O (stereo unspecified) [7-[(5-Carbamimidoyl-1H-indole-2-carbonyl)-amino]-3-methyl-heptanoic acid]
16 | 5.31 | N=C(N)c1ccc2[nH]c(C(=O)NCCCCC(CC(=O)O)c3ccccc3)cc2c1 (stereo unspecified) [7-[(5-Carbamimidoyl-1H-indole-2-carbonyl)-amino]-3-phenyl-heptanoic acid]
17 | 5.55 | N=C(N)c1ccc2[nH]c(C(=O)NCCCCCCC(=O)O)cc2c1 [7-[(5-Carbamimidoyl-1H-indole-2-carbonyl)-amino]-heptanoic acid]
18 | 5.52 | CN(CCCCCCC(=O)O)C(=O)c1cc2cc(C(=N)N)ccc2[nH]1 [7-[(5-Carbamimidoyl-1H-indole-2-carbonyl)-methyl-amino]-heptanoic acid]
19 | 5.47 | N=C(N)c1ccc2c(c1)CC(C(=O)NCCCCCCC(=O)O)O2 (stereo unspecified) [7-[(5-Carbamimidoyl-2,3-dihydro-benzofuran-2-carbonyl)-amino]-heptanoic acid]
20 | 5.39 | Cc1c(C(=O)NCCCCCCC(=O)O)[nH]c2ccc(C(=N)N)cc12 [7-[(5-Carbamimidoyl-3-methyl-1H-indole-2-carbonyl)-amino]-heptanoic acid]
21 | 5.14 | N=C(N)c1ccc2sc(C(=O)NCCCCCCC(=O)O)cc2c1 [7-[(5-Carbamimidoyl-benzo[b]thiophene-2-carbonyl)-amino]-heptanoic acid]
22 | 6.57 | N=C(N)c1ccc2oc(C(=O)NCCCCCCC(=O)O)cc2c1 [7-[(5-Carbamimidoyl-benzofuran-2-carbonyl)-amino]-heptanoic acid]
23 | 6.85 | N=C(N)c1ccc2c(C(=O)NCCCCCCC(=O)O)[nH]nc2c1 [7-[(6-Carbamimidoyl-1H-indazole-3-carbonyl)-amino]-heptanoic acid]
24 | 5.89 | N=C(N)c1ccc2cc(C(=O)NCCCCCCC(=O)O)[nH]c2c1 [7-[(6-Carbamimidoyl-1H-indole-2-carbonyl)-amino]-heptanoic acid]
25 | 6.19 | N=C(N)c1ccc2c(C(=O)NCCCCCCC(=O)O)c[nH]c2c1 [7-[(6-Carbamimidoyl-1H-indole-3-carbonyl)-amino]-heptanoic acid]
26 | 5.14 | N=C(N)c1ccc2cc(C(=O)NCCCCCCC(=O)O)oc2c1 [7-[(6-Carbamimidoyl-benzofuran-2-carbonyl)-amino]-heptanoic acid]
27 | 4.33 | N=C(N)c1ccc2[nH]c(C(=O)NCc3ccc(CC(=O)O)cc3)cc2c1 [(4-{[(5-Carbamimidoyl-1H-indole-2-carbonyl)-amino]-methyl}-phenyl)-acetic acid]
28 | 4.49 | N=C(N)c1ccc2[nH]c(C(=O)NCCCC(=O)NCC(=O)O)cc2c1 [{4-[(5-Carbamimidoyl-1H-indole-2-carbonyl)-amino]-butyrylamino}-acetic acid]

Target: not listed separately
Test: Inhibition ADP-induced (fibrinogen-mediated) platelet aggregation in human platelet-rich plasma (PRP)

Row | pIC50 | SMILES
29 | 4.68 | N=C(N)c1ccc2c(c1)cc(C(=O)NCCCCCCC(=O)O)n2Cc1ccccc1 [7-[(1-Benzyl-5-carbamimidoyl-1H-indole-2-carbonyl)-amino]-heptanoic acid]
30 | 4.57 | N=C(N)c1ccc2oc(C(=O)NCCCCCCCC(=O)O)cc2c1 [8-[(5-Carbamimidoyl-benzofuran-2-carbonyl)-amino]-octanoic acid]
31 | 7.46 | C#C[C@H](CC(=O)O)NC(=O)CCC(=O)Nc1ccc(C(=N)N)cc1 [(S)-3-[3-(4-Carbamimidoyl-phenylcarbamoyl)-propionylamino]-pent-4-ynoic acid]
